Calls of active or inactive are those of the source. The rule behind the calls is not given here. Where a SMILES comes first, the peptide text is derived from it. [ ]: non-standard residue; d: D form. pY = N[C@@H](Cc1ccc(OP(=O)(O)O)cc1)C(=O)O
What was measured:
[1] = biological target: T1, Signal transducer and activator of transcription 3 (Homo sapiens, UniProt P40763); assay: (§1) Displacement of 5-carboxyfluorescein GpYLPQTV-NH2 probe from C-terminal 6His-tagged recombinant human STAT3 (127 to 711 residues) SH2 domain extracted from Escherichia coli BL21 (DE3) assessed as inhibition of dimerization preincubated for 10 mins followed by probe addition and measured after 30 mins by fluorescence polarization assay
T1 sequence (P40763 whole entry, the tested form may be a part): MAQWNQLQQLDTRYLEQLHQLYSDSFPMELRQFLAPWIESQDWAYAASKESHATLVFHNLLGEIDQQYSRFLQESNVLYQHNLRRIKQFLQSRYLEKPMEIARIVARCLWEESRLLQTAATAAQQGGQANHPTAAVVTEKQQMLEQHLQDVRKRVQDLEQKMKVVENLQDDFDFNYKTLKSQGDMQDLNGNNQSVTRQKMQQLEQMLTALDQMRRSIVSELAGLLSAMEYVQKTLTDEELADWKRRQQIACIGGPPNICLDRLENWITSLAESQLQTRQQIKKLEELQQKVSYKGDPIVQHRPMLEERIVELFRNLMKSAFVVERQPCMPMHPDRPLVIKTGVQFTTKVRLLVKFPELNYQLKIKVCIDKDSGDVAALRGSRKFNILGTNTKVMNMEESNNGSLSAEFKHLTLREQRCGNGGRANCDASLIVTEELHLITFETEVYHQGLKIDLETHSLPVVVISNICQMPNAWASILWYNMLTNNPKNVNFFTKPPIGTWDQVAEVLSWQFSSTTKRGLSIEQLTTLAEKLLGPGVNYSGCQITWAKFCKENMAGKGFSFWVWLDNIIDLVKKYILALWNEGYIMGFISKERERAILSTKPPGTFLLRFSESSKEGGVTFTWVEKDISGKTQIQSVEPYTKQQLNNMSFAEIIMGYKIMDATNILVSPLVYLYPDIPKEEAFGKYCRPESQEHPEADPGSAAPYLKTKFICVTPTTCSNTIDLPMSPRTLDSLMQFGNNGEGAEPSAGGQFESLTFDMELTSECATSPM

[2] = biological target: T1, Signal transducer and activator of transcription 3; assay: as §1, with “30” for “10”
[3] = biological target: T1, Signal transducer and activator of transcription 3; assay: as §1, with “60” for “10”
[4] = biological target: T1, Signal transducer and activator of transcription 3; assay: Inhibition of C-terminal 6His-tagged recombinant human STAT3 (127 to 711 residues) DNA-binding activity transfected in v-Src transformed mouse NIH3T3 cell nuclear extract preincubated for 10 mins followed by addition of radiolabeled hSIE and measured after 30 mins by EMSA analysis; format: subcellular, Nucleus
[5] = biological target: T1, Signal transducer and activator of transcription 3; assay: Inhibition of C-terminal 6His-tagged recombinant human STAT3 (127 to 711 residues) DNA-binding activity transfected in v-Src transformed mouse NIH3T3 cell nuclear extract preincubated for 60 mins followed by addition of radiolabeled hSIE and measured after 30 mins by EMSA analysis; format: subcellular, Nucleus
[6] = biological target: T1, Signal transducer and activator of transcription 3; assay: (§2) Inhibition of recombinant wild type tyrosine phosphorylated C-terminal 6His tagged human STAT3 (127 to 711 residues) DNA-binding activity transfected in v-Src transformed mouse NIH3T3 cell nuclear extract preincubated for 30 mins followed by addition of radiolabeled hSIE and measured after 30 mins by EMSA analysis; format: subcellular, Nucleus
[7] = biological target: Signal transducer and activator of transcription 3 (Homo sapiens, UniProt P40763, C328A); assay: as §2, with “STAT3 C328A mutant” for “STAT3”; format: subcellular, Nucleus
Chain of Signal transducer and activator of transcription 3 (Homo sapiens, UniProt P40763, C328A) (P40763 2-770 C328A limits assumed): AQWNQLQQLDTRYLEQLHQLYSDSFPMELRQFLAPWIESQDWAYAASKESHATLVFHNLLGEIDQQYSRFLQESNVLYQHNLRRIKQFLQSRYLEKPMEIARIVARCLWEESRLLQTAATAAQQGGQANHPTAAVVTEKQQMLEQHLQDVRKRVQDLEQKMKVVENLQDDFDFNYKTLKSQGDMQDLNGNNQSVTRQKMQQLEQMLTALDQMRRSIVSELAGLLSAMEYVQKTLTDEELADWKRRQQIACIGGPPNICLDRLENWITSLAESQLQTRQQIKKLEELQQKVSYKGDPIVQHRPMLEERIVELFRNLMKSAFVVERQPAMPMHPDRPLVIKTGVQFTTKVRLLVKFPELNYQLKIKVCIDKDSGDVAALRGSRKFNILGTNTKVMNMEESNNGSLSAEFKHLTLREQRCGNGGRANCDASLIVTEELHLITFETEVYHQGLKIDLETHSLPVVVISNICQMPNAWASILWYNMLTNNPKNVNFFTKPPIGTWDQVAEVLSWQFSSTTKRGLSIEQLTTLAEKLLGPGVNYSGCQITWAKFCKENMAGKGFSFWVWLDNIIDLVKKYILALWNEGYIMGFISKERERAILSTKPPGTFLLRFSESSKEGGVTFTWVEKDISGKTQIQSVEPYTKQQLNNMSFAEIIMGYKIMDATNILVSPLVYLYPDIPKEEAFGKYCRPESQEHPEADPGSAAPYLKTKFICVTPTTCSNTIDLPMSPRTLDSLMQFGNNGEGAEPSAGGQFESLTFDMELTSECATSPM

[8] = biological target: Signal transducer and activator of transcription 3 (Homo sapiens, UniProt P40763, C542S); assay: as §2, with “STAT3 C542S mutant” for “STAT3”; format: subcellular, Nucleus
Chain of Signal transducer and activator of transcription 3 (Homo sapiens, UniProt P40763, C542S) (P40763 2-770 C542S limits assumed): as the sequence (P40763 2-770 C328A limits assumed) above, with A327C, C541S counted along it

[9] = test system: PANC-1; assay: Inhibition of STAT3/EGFR protein-protein interaction in human PANC-1 cells at 3 uM incubated for 8 hrs by immunoblotting analysis; format: cell-based
Outline: (§3)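 Panc-1 pancreatic cancer cells treated 8 h; whole-cell lysates prepared, EGFR, gp130, Src or JAK2 immunoprecipitated and immunoblotted for Stat3; control cells given 0.1% DMSO; 2 independent determinations.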

[10] = test system: PANC-1; assay: Inhibition of STAT3/gp130 protein-protein interaction in human PANC-1 cells at 3 uM incubated for 8 hrs by immunoblotting analysis; format: cell-based; outline: as §3
[11] = biological target: JAK2-STAT3 (Homo sapiens) (UniProt O60674+P40763); assay: Inhibition of STAT3/JAK2 protein-protein interaction in human PANC-1 cells at 3 uM incubated for 8 hrs by immunoblotting analysis; format: cell-based
[12] = test system: PANC-1; assay: Inhibition of STAT3/Src protein-protein interaction in human PANC-1 cells at 3 uM incubated for 8 hrs by immunoblotting analysis; format: cell-based; outline: as §3

Structure (SMILES) | IC50 [1] [µM] | IC50 [2] [µM] | IC50 [3] [µM] | IC50 [4] [µM] | IC50 [5] [µM] | IC50 [6] [µM] | IC50 [7] [µM] | IC50 [8] [µM] | inhibition [11] | inhibition [9] | inhibition [10] | inhibition [12]
CC(C)C[C@H](NC(=O)[C@H](Cc1ccc(OP(=O)(O)O)cc1)NC(=O)CN)C(=O)N1CCC[C@H]1C(=O)N[C@@H](CCC(N)=O)C(=O)N[C@H](C(=O)N[C@H](C(=O)O)C(C)C)[C@@H](C)O (H-G[pY]LPQTV-OH) | 0.29 | 0.22 | 0.19 |  |  |  |  |  |  |  |  | 
Cc1ccc(S(=O)(=O)N2CC[C@@H]2C(=O)N(Cc2ccc(C3CCCCC3)cn2)c2ccc(C(=O)O)c(O)c2)cc1 | 86.4 | 83.6 | 82.5 |  |  |  |  |  |  |  |  | 
O=C(O)c1ccc(N(Cc2cnc(C3CCCCC3)cn2)C(=O)[C@H]2CCN2S(=O)(=O)c2c(F)c(F)c(Cl)c(F)c2F)cc1O | 190 | 186 | 181 |  |  |  |  |  |  |  |  | 

The next lines start with results.

IC50 [1] [µM] | IC50 [2] [µM] | IC50 [3] [µM] | IC50 [4] [µM] | IC50 [5] [µM] | IC50 [6] [µM] | IC50 [7] [µM] | IC50 [8] [µM] | inhibition [11] | Structure (SMILES) | inhibition [9] | inhibition [10] | inhibition [12]
48.4 | 41.4 | 35.5 |  |  |  |  |  |  | CN(CC(=O)N(Cc1ccc(C2CCCCC2)cc1)c1ccc(C(=O)O)c(O)c1)S(=O)(=O)c1c(F)c(F)c(Cl)c(F)c1F |  |  | 
> 600 | > 600 | > 600 | 1.5 | 0.38 | 4.8 | 8.8 | 5.5 | Active | O=C([C@H]1CCN1S(=O)(=O)c1c(F)c(F)c(F)c(F)c1F)N(Cc1ccc(C2CCCCC2)cn1)c1ccc2c(=O)[nH]ncc2c1 | Active | Active | inactive

— ChEMBL document CHEMBL5579791, “Azetidine ring, salicylic acid, and salicylic acid bioisosteres as determinants of the binding characteristics of novel potent compounds to Stat3” (Bioorg Med Chem Lett, 2024)
